Reference: ChEMBL document CHEMBL3272047, “3-N-Substituted aminomethyl derivatives of rifamycin SV. A convenient method of synthesis, cyclization of certain derivatives, and anticellular and antiviral activities of several derivatives” (J Med Chem, 1977)

Legend:
[1] = Cytotoxicity against mouse 3T3-FL cells after 24 to 120 hrs; assay type: cell-based; conditions: read-out: MNTD>75
Outline: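 Uninfected 3T3 cells exposed to drug (0.25% Me2SO final, matched controls); triplicate plates counted at 24, 48, 96 and 120 h to build growth curves. Highest nontoxic level defined as logarithmic growth rate ≥75% of untreated and total growth after 5 days ≥75% of control.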

[2] = system: Moloney murine sarcoma virus; experiment: Antiviral activity against Moloney murine sarcoma virus infected in mouse 3T3-FL cells assessed as inhibition of cellular focal transformation at highest nontoxic concentration after 5 days by microscopic analysis relative to control; assay type: functional
Outline: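 3T3FL cells seeded 1×10^5/dish in McCoy's 5A with 10% fetal calf serum, incubated overnight, primed with 25 µg/mL DEAE-dextran 20 min at room temperature, infected with ~100 FFU Moloney MSV (1 h adsorption, 37 °C); drug medium (0.25% Me2SO final) added, 5 days 37 °C without medium change; foci counted microscopically versus parallel control cultures.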

Row | SMILES | MNTC [1] [nM] | inhibition (INH) [2] [%]
1 | CNCc1c2c(O)c3c(O)c(C)c4c(c3c1O)C(=O)[C@@](C)(O/C=C/[C@H](OC)[C@@H](C)[C@@H](OC(C)=O)[C@H](C)[C@H](O)[C@H](C)[C@@H](O)[C@@H](C)/C=C/C=C(/C)C(=O)N2)O4 | 1400 | 14
2 | CCCNCc1c2c(O)c3c(O)c(C)c4c(c3c1O)C(=O)[C@@](C)(O/C=C/[C@H](OC)[C@@H](C)[C@@H](OC(C)=O)[C@H](C)[C@H](O)[C@H](C)[C@@H](O)[C@@H](C)/C=C/C=C(/C)C(=O)N2)O4 | 1300 | 10
3 | CO[C@H]1/C=C/O[C@@]2(C)Oc3c(C)c(O)c4c(O)c(c(CN)c(O)c4c3C2=O)NC(=O)/C(C)=C\C=C\[C@H](C)[C@H](O)[C@@H](C)[C@@H](O)[C@@H](C)[C@H](OC(C)=O)[C@@H]1C | 1400 | 0
4 | CO[C@H]1/C=C/O[C@@]2(C)Oc3c(C)c(O)c4c(O)c5c(c(O)c4c3C2=O)CN(C)C(=N5)/C(C)=C\C=C\[C@H](C)[C@H](O)[C@@H](C)[C@@H](O)[C@@H](C)[C@H](OC(C)=O)[C@@H]1C | 1400 | 0
5 | CO[C@H]1/C=C/O[C@@]2(C)Oc3c(C)c(O)c4c(O)c5c(c(O)c4c3C2=O)CNC(=N5)/C(C)=C\C=C\[C@H](C)[C@H](O)[C@@H](C)[C@@H](O)[C@@H](C)[C@H](OC(C)=O)[C@@H]1C | 1400 | 26
